The target in assay [1] is T1, D(2) dopamine receptor (Homo sapiens, UniProt P14416). The experiment in a line: Ratio of the high affinity state over low affinity state of dopamine D2 receptor in the presence of Gpp(NH)p. The method in brief: (§1)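 D2 receptor binding: [3H]spiroperidol displaced by the agonist N-propylnorapomorphine, run without or with Gpp(NH)p (100 μM). The assay was done either with 100 nM test-compound pretreatment or untreated as its control. High- and low-affinity dissociation constants (KH, KL) and receptor fractions (RH, RL, RH/RL) are reported. Values are mean ± SEM of 3–4 separate experiments, each done in duplicate or triplicate.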
T1 sequence (P14416 whole entry): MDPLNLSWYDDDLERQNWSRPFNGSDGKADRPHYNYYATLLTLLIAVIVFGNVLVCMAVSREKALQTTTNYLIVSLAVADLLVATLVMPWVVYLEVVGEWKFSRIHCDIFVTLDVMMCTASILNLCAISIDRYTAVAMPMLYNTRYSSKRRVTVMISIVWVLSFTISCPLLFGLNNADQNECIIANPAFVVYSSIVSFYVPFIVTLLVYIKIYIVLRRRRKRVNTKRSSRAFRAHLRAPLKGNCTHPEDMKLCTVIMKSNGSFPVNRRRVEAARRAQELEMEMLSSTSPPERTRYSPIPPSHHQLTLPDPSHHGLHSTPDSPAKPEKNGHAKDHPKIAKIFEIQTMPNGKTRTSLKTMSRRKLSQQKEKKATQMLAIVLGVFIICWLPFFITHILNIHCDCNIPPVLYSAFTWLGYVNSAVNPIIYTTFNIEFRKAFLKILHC

Assay [2] has as its target T1, D(2) dopamine receptor. Nature of the assay: Inhibitor constant of compound for high affinity component of [3H]spiroperidol/N-propylnorapomorphine binding to Dopamine receptor D2 in presence of Gpp(NH)p (pretreatment with 100 nM of compound). A digest of the protocol: as §1
The target in assay [3] is T1, D(2) dopamine receptor. Nature of the assay: Percent of Dopamine receptor D2 in low affinity state for the compound in presence of Gpp(NH)p. The method in brief:
as §1

Assay [4] addresses T1, D(2) dopamine receptor. The experiment in a line: Ratio of the high affinity state over low affinity state of dopamine D2 receptor in the presence of Gpp(NH)p. (pretreatment with 100 nM of compound). A digest of the protocol: as §1
The target in assay [5] is T1, D(2) dopamine receptor. Nature of the assay: Inhibitor constant of compound for low affinity component of [3H]spiroperidol/N-propylnorapomorphine binding to Dopamine receptor D2 in absence of Gpp(NH)p. A digest of the protocol: as §1
Assay [6] has as its target T1, D(2) dopamine receptor. The experiment in a line: Ratio of the high affinity state over low affinity state of dopamine D2 receptor in the absence of Gpp(NH)p. (pretreatment with 100 nM of compound). A digest of the protocol: as §1
For assay [7], the target named is T1, D(2) dopamine receptor. Nature of the assay: Ratio of the high affinity state over low affinity state of dopamine D2 receptor in the absence of Gpp(NH)p. The method in brief:
as §1

For assay [8], the target named is T1, D(2) dopamine receptor. The experiment in a line: Percent of Dopamine receptor D2 in high affinity state for the compound in absence of Gpp(NH)p. The method in brief: as §1
For assay [9], the target named is T1, D(2) dopamine receptor. The experiment in a line: Percent of Dopamine receptor D2 in low affinity state for the compound in presence of Gpp(NH)p (pretreatment with 100 nM of compound). The method in brief: as §1
In assay [10] the target is T1, D(2) dopamine receptor. The experiment in a line: Inhibitor constant of compound for high affinity component of [3H]spiroperidol/N-propylnorapomorphine binding to Dopamine receptor D2 in absence of Gpp(NH)p (pretreatment with 100 nM of compound). A digest of the protocol: as §1
For assay [11], the target named is T1, D(2) dopamine receptor. The experiment in a line: Percent of Dopamine receptor D2 in low affinity state for the compound in absence of Gpp(NH)p (pretreatment with 100 nM of compound). The method in brief:
as §1

For assay [12], the target named is T1, D(2) dopamine receptor. Nature of the assay: Inhibitor constant of compound for high affinity component of [3H]spiroperidol/N-propylnorapomorphine binding to Dopamine receptor D2 in absence of Gpp(NH)p. The method in brief:
as §1

Assay [13] concerns the target T1, D(2) dopamine receptor. Nature of the assay: Inhibitor constant of compound for low affinity component of [3H]spiroperidol/N-propylnorapomorphine binding to Dopamine receptor D2 in absence of Gpp(NH)p (pretreatment with 100 nM of compound). The method in brief: as §1
In assay [14] the target is T1, D(2) dopamine receptor. The experiment in a line: Percent of Dopamine receptor D2 in low affinity state for the compound in absence of Gpp(NH)p. The method in brief: as §1
The target in assay [15] is T1, D(2) dopamine receptor. Nature of the assay: Inhibitor constant of compound for low affinity component of [3H]spiroperidol/N-propylnorapomorphine binding to Dopamine receptor D2 in presence of Gpp(NH)p. A digest of the protocol: as §1
Assay [16] deals with T1, D(2) dopamine receptor. Nature of the assay: Inhibitor constant of compound for high affinity component of [3H]spiroperidol/N-propylnorapomorphine binding to Dopamine receptor D2 in presence of Gpp(NH)p. A digest of the protocol:
as §1

The target in assay [17] is T1, D(2) dopamine receptor. The experiment in a line: Percent of Dopamine receptor D2 in high affinity state for the compound in absence of Gpp(NH)p (pretreatment with 100 nM of compound). The method in brief:
as §1

Assay [18] concerns the target T1, D(2) dopamine receptor. Nature of the assay: Percent of Dopamine receptor D2 in high affinity state for the compound in presence of Gpp(NH)p (pretreatment with 100 nM of compound). A digest of the protocol:
as §1

Assay [19] has as its target T1, D(2) dopamine receptor. The experiment in a line: Percent of Dopamine receptor D2 in high affinity state for the compound in presence of Gpp(NH)p. The method in brief: as §1
The test system of assay [20] is Rattus norvegicus. Nature of the assay: Percent increase in apomorphine induced rotational behavior in the 6-hydroxydopamine lesioned rat model of hemiparkinsonism by 0.01 mg/Kg of compound given intraperitoneally. The format is functional. The method in brief:
(§2)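 Rats with a unilateral 6-hydroxydopamine lesion of the substantia nigra received the test compound ip (0.00001–1 mg/kg) together with apomorphine (0.25 mg/kg, ip), n = 4. Contralateral rotations were counted over 10 min and expressed as percent change from the control rotational response, mean ± SEM.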

Assay [21] concerns Rattus norvegicus. The experiment in a line: Percent increase in apomorphine induced rotational behavior in the 6-hydroxydopamine lesioned rat model of hemiparkinsonism by 0.001 mg/Kg of compound given intraperitoneally. The format is functional. A digest of the protocol: as §2

“And” between values parts separate entries of the source, which are not always exact repeats. Equal values may be shown once. Peptide text beside a SMILES is read from it.

As to `CC(C)C[C@H](NC(=O)[C@@H]1CCCN1)C(=O)NCC(N)=O` (H-Pro-Leu-Gly-NH2), the RH/RL in assay [1] turned out to be 0.23; in [4], 0.44; in assay [6], 1.48; in assay [7] it was 0.96. Further, the Ki in assay [2] was 0.06 nM; in [5] it was 73.2 nM; in assay [10] it was 0.04 nM; in [12], 0.09 nM; in assay [13], 60.1 nM; in assay [15], 60 nM and 78 nM. Further, the Ki in assay [16] came out at 0.13 nM. The RL amounted to 82% in assay [3], 72% in assay [9], 41% in assay [11] and 51% in assay [14]. The RH in assay [8] turned out to be 49%; in assay [17], 61%; in [18], 32%; in [19], 19%.
With `NC(=O)C1CCS[C@@H]2C[C@]3(CCCN3C(=O)[C@@H]3CCCN3)C(=O)N12` (some centres undefined), the RH/RL in assay [1] is 0.17; in [4], 1.12; in assay [6], 1.77; in [7], 1.08. Besides, the Ki is 0.064 nM in [2]; 196 nM in assay [5]; 0.031 nM in assay [10]; 0.071 nM in [12]; 168 nM in assay [13]; 246 nM and 202 nM in [15]. Besides, the Ki in [16] is 0.122 nM. The compound also yielded an Activity in assay [20] of 95%. Besides, the RL in assay [3] was found to be 85%; in [9], 47%; in [11], 36%; in [14], 48%. For the same compound, the RH came to 52% in assay [8], 64% in [17], 53% in [18] and 15% in [19].
In the case of `NC(=O)[C@H]1CS[C@@H]2CC[C@]3(CCCN3C(=O)[C@@H]3CCCN3)C(=O)N12`, the RH/RL in [1] is 0.2; in assay [4], 1.22; in assay [6], 2.12; in assay [7] it was 1.13. This compound also came in with an Activity in assay [21] of 88%. For the same compound, the Ki in [2] was 0.09 nM; in assay [5], 190 nM; in assay [10] it was 0.05 nM; in assay [12], 0.067 nM; in assay [13], 188 nM; in assay [15], 260 nM and 211 nM. Further, in assay [16], the Ki is 0.196 nM. In addition, the RL in [3] was determined as 83%; in [9], 45%; in [11] it was 32%; in assay [14], 47%. The RH in assay [8] was 53%; in [17], 68%; in assay [18], 55%; in assay [19] it was 17%.

The values above are taken from ChEMBL document CHEMBL1132286, “Design, synthesis, and dopamine receptor modulating activity of spiro bicyclic peptidomimetics of L-prolyl-L-leucyl-glycinamide” (J Med Chem, 1999).
